Assay results taken from PubChem BioAssay AID617 (SRMLSC, 2007).

system: E. coli BW25113 ΔtolC growth inhibition, OD615; experiment: E. coli ΔtolC antibacterial growth inhibition – strain BW25113 ΔtolC::kan, dose response (AID 617)
Procedure, shortened: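 Test system: E. coli BW25113 ΔtolC::kan bacteria / Buffer or medium: kanamycin-containing LB broth, 50 µg/mL / Compound: serial dilution series of compound / Incubation: bacterial growth with compound for 20 h, 37 °C / Measured by: OD615 / Read-out basis: growth-inhibition IC50 from four-parameter logistic curve, bounds set to 0% and 100%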

Compound	IC50 [µM]
CCOc1cc(C)c(Cl)cc1S(=O)(=O)n1nnc2ccccc21	11.6
O=C1CC(O)(C(F)(F)F)Oc2c1ccc1ccccc21 (stereo unspecified)	1.19
CCSc1nnc(NC(=O)c2cccc(OCc3c(C)noc3C)c2)s1	10.8
Cc1oc2c(CN3CCOCC3)c(O)ccc2c(=O)c1-c1ccc(Br)cc1	2.83
Cc1cccc(Cc2c(C)nc3c(C(=O)NCc4ccco4)cnn3c2C)c1	49.6
CCc1c(O)nc(SCC(=O)Nc2ccc(C)cc2)n(C2CCCCC2)c1=O	7.36
CN(c1ccccc1)c1nc(N2CCCC2)nc(-n2ccnc2)n1	4.03
O=C1NC(Nc2nc3ccccc3s2)(C(F)(F)F)C(=O)N1C1CCCCC1 (stereo unspecified)	5.74
COc1ccccc1C1CC(c2ccc(Cl)cc2)Nc2ncnn21 (stereo unspecified)	15.1
Cc1ccc2c(c1)[nH]c1c(N3CCN(Cc4ccccc4)CC3)ncnc12	39.1
Cc1ccc(SC/C(O)=C(\C#N)c2nc3ccccc3s2)cc1	1.03
O=C(NCc1ccco1)c1sc(=S)n2c1[nH]c(=O)c1ccccc12	1.26
CCSCC1COC(c2cccn2Cc2ccc(C)cc2)=N1 (stereo unspecified)	39.4
O=c1c2c(nc3n1CCCCC3)-c1ccccc1CC21CCCC1	14.1
COc1ccc2nc(SCC(=O)N(C)C3CCCCC3)c(C#N)cc2c1	15.8
O=C(CCSc1nc(-c2ccco2)cc(C(F)(F)F)n1)N1CCCc2ccccc21	9.2
Cc1onc(-c2ccccc2)c1C(=O)OCC(=O)c1ccccc1	24.2
O=C(CC(=O)c1cc(Cl)ccc1O)c1ccccc1	8.34
CCOC(=O)c1nnn(-c2nonc2-n2cccc2)c1CN1CCC(C)CC1	23.4

Compound	IC50 [µM]
CC1=C(C(=O)OCC(C)C)C(c2cc3c(cc2Br)OCO3)NC(=O)N1C (stereo unspecified)	18.1
CCCCOc1ccc(S(=O)(=O)N2CCCCCC2)cc1	23.8
CC(C)Cc1cc(C(=O)Nc2sc3c(c2C#N)CCCC3)no1	8.44
Clc1ccc(OCc2nc(-c3ccccn3)n[nH]2)cc1	15.4
COc1ccc(C2CC(c3ccccc3)n3nc(NC(=O)c4cccs4)nc3N2)cc1 (stereo unspecified)	8.18
CCOC(=O)c1cccc2c1-c1ccccc1/C2=N/O	97.1
Clc1ccc(Cl)c(-c2nn3c(COc4ccccc4)nnc3s2)c1	0.78
COc1ccc2c(-c3ccccc3)cc(N3CCOCC3)nc2c1	17.9
CC(C)C[C@H](NC(=O)OC(C)(C)C)c1nnc(SCc2cccc(F)c2)o1	11.9
Cc1ccc2cc(CN(Cc3ccccc3)Cc3nnnn3C3CCCC3)c(=O)[nH]c2c1	11.6
Cc1cccc(OCCCCc2c(C)n[nH]c2C)c1C	1.56
C=C(C)COc1ccc(-c2ncncc2Oc2ccc(OC)cc2)c(O)c1	14
COc1ccc(-c2n[nH]c(C(F)(F)F)c2-c2cc3ccccc3o2)c(O)c1	1.99
Cc1ccc(OCc2nc(C#N)c(N3CCN(Cc4ccccc4)CC3)o2)cc1	12.9
CCn1c(=O)c2cc(C(=O)N3CCN(C(=O)c4ccco4)CC3)sc2c2ccccc21	6.29
Cc1ccc(C(C)C)c(Oc2nnnn2-c2ccccc2)c1	14.7
CN(Cc1ccccc1)C(=O)CSc1nc2ccccc2c(=O)n1Cc1ccco1	10.7
CCOC(=O)c1cc(C)n(S(=O)(=O)c2ccc(C)cc2)c1C	12.4
Cc1ccc(CN2C(=O)NC(=O)C3(Cc4c(nc5ccccn5c4=O)N4CCCCCC43)C2=O)cc1 (stereo unspecified)	22.2

Compound	IC50 [µM]
N=c1c2c(-c3ccccc3)c(-c3ccccc3)n(Cc3ccco3)c2ncn1Cc1ccco1	4.32
c1csc(-c2noc(COc3ccc4c(c3)CCCC4)n2)c1	18.4
C=CCSc1n[nH]c(-c2ccc(OCCCC)cc2)n1	93.1
CCOC(=O)Cc1ccc(NS(=O)(=O)c2ccc(SC)cc2)cc1	14.7
COc1ccccc1C(=O)Nc1nnc(-c2ccc3c(c2)CCCC3)o1	6.32
Cc1cc(=O)[nH]c(-n2nc(C)cc2C)n1	6.56
Cn1c(C(=O)N2CCc3ccccc3C2)cc2oc3ccccc3c21	7.81
O=c1[nH]c(=O)n(C2CCCCCC2)c(O)c1C=NCc1ccc(F)cc1	14.6
Cc1cccc(S(=O)(=O)C(C#N)c2nc3ccccc3nc2N2CC(C)OC(C)C2)c1 (stereo unspecified)	14.4
O=C(c1ccco1)N1CCN(c2c(-c3ccccc3)c3cc(Cl)ccc3[nH]c2=O)CC1	24
CCn1cc(C(=O)O)c(=O)c2cc(OC)ccc21	9.67
Cc1ccnc(N2CCC(C(=O)Nc3cccc(C(F)(F)F)c3)CC2)n1	82.2
CC(C)(C)c1ccc(OCC(=O)NCc2ccco2)c(Br)c1	14.6
Cc1cccc(NC(=O)c2cc(NC(=O)C3CCCCC3C(=O)O)ccc2N2CCCCC2)c1 (stereo unspecified)	6.1
O=C(C1CC1)N1CCc2cc(S(=O)(=O)NCCC3=CCCCC3)ccc21	17.7
Cc1cccnc1Nc1nc(-c2ccc(O)cc2O)cs1	17.8
Cc1cc(C)c(O)c(-c2cc(C(=O)Nc3ccc(S(=O)(=O)N4CCOCC4)cc3)[nH]n2)c1	6.03
O=C(O)c1cc(Cl)c2ccccc2c1O	10.1
